In the library only some 3.5% were active in any assay of this set; here they are far more common.
MrgX1 allo act = positive allosteric modulators of MrgX1, primary screen, HEK293 cells, Fluo-4 calcium flux; AID 588675, 2011; B-score at 10 µM; Mas-related G-protein coupled receptor member X1 (Homo sapiens), Q96LB2; FDSS; active compounds read high; 310,000 tested, 0.63% active;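 active = plate-corrected calcium response at least 3 library SD above typical, normal starting fluorescence, not activating the receptor alone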;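 note: compound read alongside a low EC10 to EC30 dose of BAM8-22 agonist; peak minus trough fluorescence over baseline measured at the second addition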
Target sequence (Q96LB2 whole entry, looked up): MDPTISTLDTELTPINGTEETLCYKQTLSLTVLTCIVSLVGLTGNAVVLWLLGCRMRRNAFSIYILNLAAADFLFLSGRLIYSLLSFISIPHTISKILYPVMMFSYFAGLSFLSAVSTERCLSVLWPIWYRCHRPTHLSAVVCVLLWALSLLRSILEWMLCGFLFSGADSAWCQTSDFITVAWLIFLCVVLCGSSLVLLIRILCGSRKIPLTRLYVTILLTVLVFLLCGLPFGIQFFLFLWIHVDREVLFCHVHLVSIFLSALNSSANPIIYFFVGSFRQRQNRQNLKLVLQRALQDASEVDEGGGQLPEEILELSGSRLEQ
RGS4 act = RGS4 potentiators or activators, primary screen, cell-based, HEK293 M3R inducible RGS4, calcium flux. carbachol calcium flux Fluo4; active compounds read low. B-score at 10 µM. 310,000 tested, 0.92% active. AID 463111, 2010;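 active = B-score of the integrated calcium signal more than 4 SD below the library mean, with starting fluorescence not abnormally high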;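 note: negative B-score means reduced calcium response which marks RGS4 activation or potentiation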
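test system = HEK293 cells with stable M3R and inducible RGS4 | schedule = recording 10 s baseline at 1 Hz, 100 s post-agonist | technique = Fluo4-AM (2 µM) calcium-flux fluorescence, kinetic read | measure = Agonist-evoked peak-minus-minimum fluorescence over baseline, integrated ratio, B score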
RGS4 inh = RGS4 inhibitors, primary screen, cell-based, HEK293 M3R inducible RGS4, calcium flux. Regulator of G-protein signaling 4 (Homo sapiens), P49798. Fluo-4 calcium flux; active compounds read high; triggered by carbachol at its EC20. B-score at 10 µM. 310,000 tested, 0.45% active. AID 463165, 2010;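 active = B-score, a plate-corrected calcium signal, over three deviations above library mean, with baseline fluorescence within five deviations of library mean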;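 note: RGS4 expression induced by doxycycline in cells with stable M3 receptor; B-score is computed from the integrated fluorescence ratio over baseline after carbachol; higher B-score means a larger calcium signal and so more RGS4 inhibition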
Target sequence (P49798 whole entry, looked up): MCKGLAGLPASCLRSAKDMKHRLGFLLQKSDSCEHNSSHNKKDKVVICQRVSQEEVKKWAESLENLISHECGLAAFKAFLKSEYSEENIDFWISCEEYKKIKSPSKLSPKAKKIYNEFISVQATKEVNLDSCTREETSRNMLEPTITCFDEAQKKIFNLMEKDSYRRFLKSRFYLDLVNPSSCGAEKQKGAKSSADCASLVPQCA
MrgX1 agonist = agonists of human MrgX1 receptor, primary screen, HEK293 cells, Fluo-4 calcium flux; 310,000 tested, 0.44% active; B-score at 10 µM; Fluo-4 calcium fluorescence, agonist mode; active compounds read high; Mas-related G-protein coupled receptor member X1 (Homo sapiens), Q96LB2;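 active = calcium response B-score plate-corrected fluorescence ratio at least 3 library SD, with starting fluorescence B-score inside 5 SD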
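Test system: HEK293 cells stably expressing human MrgX1 receptor; Input: fifteen thousand cells per well; Dosing: compound delivered in addition one of three; Schedule: overnight seeding, then 1 h dark dye loading; Technique: Fluo-4 NW calcium fluorescence; Measure: B-scored fluorescence response ratio; Controls: positive and negative controls per plate.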
MrgX1 antagonist = antagonists of human MrgX1 receptor, primary screen, HEK293 cells, Fluo-4 calcium flux; Mas-related G-protein coupled receptor member X1 (Homo sapiens), Q96LB2; BAM8-22 antagonism; active compounds read low; B-score at 10 µM; 310,000 tested, 1.3% active;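 active = calcium-response B-score plate-corrected more than 3 library SD below zero, starting fluorescence within 5 deviations, no agonist response on first addition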;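 note: peak minus trough fluorescence over baseline after final BAM8-22 challenge near maximal dose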
The depositor's hits bear a star; i = inactive; / = no result shown.

SMILES	MrgX1 allo act	RGS4 act	RGS4 inh	MrgX1 agonist	MrgX1 antagonist
Cc1cccc(NC(=S)NCC(C)CSc2ccc(Cl)cc2)c1 (configuration not stated)	i	i	i	i	-6.4*
C=CC[n+]1c(-c2ccc(OCC)cc2)csc1NNC(=O)Nc1ccccc1	i	i	i	i	-6.2*
O=[N+]([O-])c1cc([N+](=O)[O-])c(Oc2cccc(Cl)c2Cl)cc1NN1CCCCC1	i	-8.2*	i	i	i
Cc1ccc(NNC(=O)c2ccno2)cc1C	i	-7.5*	i	i	i
CCCCNc1c(-c2ccc(-c3ccc(C(C)=O)cc3)c(OC)c2)nc2cnccn12	i	-11*	i	i	i
O=C(O)c1cc(-c2ccc(/C=c3\sc4nc5ccc(Br)cc5n4c3=O)o2)ccc1Cl	i	i	i	42*	i
Cc1ccsc1/C=C/c1ccc2ccccc2n1	i	i	i	i	i
Cn1nc(C(=O)Nc2ccccc2N2CCCC2)c2ccccc2c1=O	12*	i	i	i	i
Cc1ccccc1OCc1nnc(SCC(=O)Nc2ccc(N3CCOCC3)cc2)n1C	i	i	i	i	i
Cc1cc(NC(=O)c2cc(-c3ccccc3Cl)nc3ccccc23)no1	i	i	i	i	i
COC(=O)c1ccccc1NC(=O)COc1ccccc1[N+](=O)[O-]	i	i	i	i	-4.6*
Cc1nn(CC(=O)Nc2ccc(C(C)C)cc2)c(C)c1[N+](=O)[O-]	i	i	i	i	-7.1*
COc1ccc(C(=O)NCCS(=O)(=O)NC2CCCC2)cc1	i	i	i	i	i
CCCOc1cc(CC(=O)NCc2ccco2)ccc1OC	i	i	i	i	i
Cc1ccccc1C(=O)NNC(=O)C1CCN(c2ncccn2)CC1	i	i	i	i	i
O=[N+]([O-])c1ccc(N2CCN(S(=O)(=O)c3ccc(Cl)c(Cl)c3)CC2)cc1NCCN1CCOCC1	i	i	i	i	i
COC(=O)c1cccc(NC(=O)CCNC(=O)c2ccc([N+](=O)[O-])cc2)c1	i	i	i	i	-7.8*
Cc1ccc(S(=O)(=O)N2[C@@H](c3cccc(Cl)c3)C(C(=O)O)=CC[C@H]2c2ccc3c(c2)OCO3)cc1	7*	/	/	i	i
COC(=O)C1=C(C)OC(N)=C(C#N)C1c1cc2cccc(C)c2nc1Cl (configuration not stated)	i	i	i	i	i
CCn1c(C)c(C(C)=O)c(N2CCN(c3ccccn3)CC2)nc1=S	i	i	i	i	i
Cc1c(Cl)cccc1NC(=O)C1CC2CCC1C2 (configuration not stated)	i	i	i	i	i
COc1ccc(/C=C/C(=O)NC(=S)Nc2ccccn2)cc1	7.1*	i	i	i	i
O=C(c1ccccc1O)N1N=C(C(F)(F)F)CC1(O)c1ccc([N+](=O)[O-])cc1 (configuration not stated)	i	i	i	i	i
O=C(N/N=C/C(Br)=C/c1ccccc1)c1ccccc1F	7*	i	i	i	i
Cc1cccc(N2CCN(C(=O)c3ccc(CS(=O)Cc4ccc(Cl)cc4)o3)CC2)c1C (configuration not stated)	i	i	i	i	i
SMILES	MrgX1 allo act	RGS4 act	RGS4 inh	MrgX1 agonist	MrgX1 antagonist
CCN=c1scc(-c2ccccc2)n1/N=C/c1ccccn1	12*	i	i	i	i
Cc1c(Cl)c([N+](=O)[O-])nn1CCCC(=O)N1CCN(c2ccccc2)CC1	i	i	i	i	-5.3*
O=C(N/N=C/c1ccc2cccc(OCc3ccccc3)c2n1)c1ccc(Cl)cc1	i	-9.9*	i	i	i
O=C(Nc1nc(-c2ccccc2)cs1)c1ccccc1NS(=O)(=O)c1ccc(F)cc1	i	-7.2*	i	i	i
COc1cccc(NC(=O)c2cccc(N3C(=O)C4C5C=CC(C5)C4C3=O)c2)c1 (configuration not stated)	i	i	i	i	i
O=C(Cc1ccc(F)cc1)Nc1ccc(S(=O)(=O)N2CCCCC2)cc1	i	i	i	i	i
CCOc1cccc2cc(-c3nnc(NCc4ccco4)s3)c(=O)oc12	i	i	i	i	-4.8*
CCn1ncc(/C=C/C(=O)NCc2cn(C)nc2C)c1C	i	i	i	i	-4.8*
CC(=O)OCC1CCCC2=C(C)C(=O)CCC21COC(C)=O (configuration not stated)	i	i	i	i	i
N#CCC(N)=C(C#N)C#N	i	i	i	i	-7.2*
Cc1ccc(-c2csc(NC(=O)c3ccc(C)o3)n2)cc1	i	i	i	i	i
CCC1CCCCN1S(=O)(=O)c1ccc([N+](=O)[O-])cc1 (configuration not stated)	i	-7.4*	i	i	i
CC(C)N1CCc2c(sc(NC(=S)NC(=O)c3ccccc3)c2C#N)C1	i	i	i	i	i
COC(=O)N1CCCc2cc(C)ccc21	i	i	i	i	i
CC(C)CCn1c(COc2ccccc2)n[nH]c1=S	i	-7.1*	i	i	i
COc1cccc(O)c1CN1CCCC(C(=O)c2cccc(C(F)(F)F)c2)C1 (configuration not stated)	i	-7.5*	i	i	i
COc1ccc(NS(=O)(=O)c2cccc(C(=O)NCC(c3ccc(OC)cc3)N3CCOCC3)c2)cc1 (configuration not stated)	i	i	i	i	-4.7*
CCC(C(=O)NC(C)(C)C)N(Cc1ccc(F)cc1)C(=O)c1snc(C(N)=O)c1N (configuration not stated)	i	i	i	i	i
CCOCC(=O)Nc1ccc(S(=O)(=O)Nc2nccs2)cc1	i	i	i	i	i
COc1ccc(-c2[nH]ncc2-c2csc(C)n2)c(O)c1	i	i	i	i	i
CCOC(=O)c1[nH]ncc1CN1CCc2ccc(NC(=O)C3CCCO3)cc2C1 (configuration not stated)	i	i	i	i	i
